According to paper PMC10851409 (ACS Omega, 2024):

Experiments:
[1] = target: T1, bovine serum albumin (BSA) (Bos taurus, UniProt P02769); experiment: UV–vis absorption titration of BSA; assay type: binding; settings: pH 7.4; for Enthalpy ΔH / Entropy ΔS: from Kb at 298 and 308 K
Method in brief: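 Peltier-thermostatted spectrophotometer, 1 cm quartz cell, 1 nm slit, spectra over 200–500 nm. BSA in PBS pH 7.4 titrated with test compound (2.46–22.22 μM) and read at 279 nm; ligand-alone absorbance also recorded. Run at 298 and 308 K. Kb taken from the […] of the Benesi–Hildebrand plot, A0/(A–A0) versus 1/[compound]; thermodynamic parameters derived from Kb at both temperatures.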

[2] = target: T1, bovine serum albumin (BSA); experiment: Steady-state fluorescence quenching of BSA; assay type: binding; settings: for Number of binding sites n / Stern–Volmer constant Ksv / Bimolecular quenching rate parameter kq: 298 K; for Stern–Volmer constant Ksv: pH 7.4; for Bimolecular quenching rate parameter kq: τo = 10^–8 s; for Fluorescence quenching mechanism: BSA fluorescence, kq compared with 2.0 × 10^10 m^–1 s^–1
Method in brief: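 BSA stock in PBS pH 7.4, with concentration set from absorbance (ε 43,824 M–1 cm–1); test compounds from DMSO stocks, 2.46–22.22 μM. Emission recorded in a 1.0 cm quartz cuvette at 298 K with excitation at 280 nm and 5 nm excitation/emission bandwidths. Stern–Volmer and modified Stern–Volmer plots analysed; kq calculated using τo of 10–8 s for native BSA.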

[3] = target: T1, bovine serum albumin (BSA); experiment: Time-resolved fluorescence decay of BSA; assay type: binding; settings: 298 K; for α1 / α2 / α3 / τ1 / τ2 / τ3: triexponential fitting
Method in brief: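 Time-correlated single-photon counting with pulsed nanosecond LED excitation at 280 nm, 298 K. Instrument response recorded with a scattering solution; 114 ps per channel. Decays fitted as a sum of exponentials by nonlinear least-squares reconvolution, with pre-exponential factors normalized to 1 and errors taken as three standard deviations. Fit judged by χ2 and weighted residuals; average lifetime from triexponential fits.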

[4] = tested on: Plasmodium falciparum; settings: read-out: IC50 antiplasmodial; P. falciparum; cited from earlier work

T1 sequence (P02769 25-607): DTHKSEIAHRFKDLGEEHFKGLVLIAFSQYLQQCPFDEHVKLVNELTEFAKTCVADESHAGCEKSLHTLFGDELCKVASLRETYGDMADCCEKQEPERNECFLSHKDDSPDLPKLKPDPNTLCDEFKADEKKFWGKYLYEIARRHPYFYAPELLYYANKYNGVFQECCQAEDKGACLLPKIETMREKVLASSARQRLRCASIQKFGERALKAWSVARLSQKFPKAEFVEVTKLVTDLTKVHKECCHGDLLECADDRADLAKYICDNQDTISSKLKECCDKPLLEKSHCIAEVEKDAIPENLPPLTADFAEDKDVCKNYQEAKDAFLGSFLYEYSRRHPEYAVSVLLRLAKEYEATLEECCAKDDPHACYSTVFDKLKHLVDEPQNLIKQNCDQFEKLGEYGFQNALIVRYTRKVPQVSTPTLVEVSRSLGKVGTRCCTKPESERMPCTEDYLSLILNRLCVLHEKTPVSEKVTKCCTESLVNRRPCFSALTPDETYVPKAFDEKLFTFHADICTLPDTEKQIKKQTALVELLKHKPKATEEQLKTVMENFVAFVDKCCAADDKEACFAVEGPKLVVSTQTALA

SMILES | Gibbs free energy ΔG ([1]; 298 K) | Gibbs free energy ΔG ([1]; 308 K) | Enthalpy ΔH [1] | Entropy ΔS [1] | Number of binding sites n [2] | Stern–Volmer constant Ksv [2] | Bimolecular quenching rate parameter kq [2] | Fluorescence quenching mechanism [2] | τavg (average fluorescence lifetime of BSA) ([3]; ligand 2.46 μm) | α1 ([3]; ligand 2.46 μm) [%] | α2 ([3]; ligand 2.46 μm) [%] | α3 ([3]; ligand 2.46 μm) [%] | τ1 ([3]; ligand 2.46 μm) | τ2 ([3]; ligand 2.46 μm) | τ3 ([3]; ligand 2.46 μm) | τavg (average fluorescence lifetime of BSA) ([3]; ligand 9.52 μm) | α1 ([3]; ligand 9.52 μm) [%] | α2 ([3]; ligand 9.52 μm) [%] | α3 ([3]; ligand 9.52 μm) [%] | τ1 ([3]; ligand 9.52 μm) | also measured
CC(C)=CCc1c(O)c(CC=C(C)C)c2oc3c(O)ccc(O)c3c(=O)c2c1O [gartanin] | –24.28 kJ mol^–1 | –23.68 kJ mol^–1 | –42.16 kJ mol^–1 | –0.06 kJ mol^–1 | 1 | 2.57 × 10^4 L mol^–1 | 2.57 × 10^12 | static quenching | 6.2 | 26.45 | 67.78 | 5.77 | 2.971 | 6.871 | 0.8793 | 6.2 | 30.06 | 64.04 | 5.91 | 3.0512 | τ2 ([3]; ligand 9.52 μm): 6.967; τ3 ([3]; ligand 9.52 μm): 0.8022; τavg (average fluorescence lifetime of BSA) ([3]; ligand 16.09 μm): 6.1; α1 ([3]; ligand 16.09 μm): 28.92%; α2 ([3]; ligand 16.09 μm): 64.86%; α3 ([3]; ligand 16.09 μm): 6.22%; τ1 ([3]; ligand 16.09 μm): 2.945; τ2 ([3]; ligand 16.09 μm): 6.882; τ3 ([3]; ligand 16.09 μm): 0.8547; τavg (average fluorescence lifetime of BSA) ([3]; ligand 22.22 μm): 6.2; α1 ([3]; ligand 22.22 μm): 30.4%; α2 ([3]; ligand 22.22 μm): 60.86%; α3 ([3]; ligand 22.22 μm): 8.74%; τ1 ([3]; ligand 22.22 μm): 3.254; τ2 ([3]; ligand 22.22 μm): 7.004; τ3 ([3]; ligand 22.22 μm): 0.9952
C[C@H]1C(=O)CC[C@@H]2[C@]1(C)CC[C@H]1[C@@]2(C)CC[C@@]2(C)[C@@H]3CC(C)(C)CC[C@]3(C)CC[C@]12C [friedelin] | –20.52 kJ mol^–1 | –19.22 kJ mol^–1 | –59.26 kJ mol^–1 | –0.13 kJ mol^–1 | 1 | 1.47 × 10^4 L mol^–1 | 1.47 × 10^12 | static quenching | 6.6 | 8.67 | 55.5 | 35.83 | 2.2687 | 5.696 | 7.962 | 6.7 | 13.49 | 84.08 | 2.43 | 2.6997 | τ2 ([3]; ligand 9.52 μm): 6.576; τ3 ([3]; ligand 9.52 μm): 14.2863; τavg (average fluorescence lifetime of BSA) ([3]; ligand 16.09 μm): 6.8; α1 ([3]; ligand 16.09 μm): 9.59%; α2 ([3]; ligand 16.09 μm): 86.56%; α3 ([3]; ligand 16.09 μm): 3.85%; τ1 ([3]; ligand 16.09 μm): 2.21; τ2 ([3]; ligand 16.09 μm): 6.354; τ3 ([3]; ligand 16.09 μm): 14.127; τavg (average fluorescence lifetime of BSA) ([3]; ligand 22.22 μm): 6.5; α1 ([3]; ligand 22.22 μm): 25.73%; α2 ([3]; ligand 22.22 μm): 71.9%; α3 ([3]; ligand 22.22 μm): 2.37%; τ1 ([3]; ligand 22.22 μm): 3.978; τ2 ([3]; ligand 22.22 μm): 7.1; τ3 ([3]; ligand 22.22 μm): 1.075; IC50 [4]: 7.2 µM
